The target in assay [1] is T1, Mucosa-associated lymphoid tissue lymphoma translocation protein 1 (Homo sapiens, UniProt Q9UDY8).
T1 sequence (Q9UDY8 whole entry): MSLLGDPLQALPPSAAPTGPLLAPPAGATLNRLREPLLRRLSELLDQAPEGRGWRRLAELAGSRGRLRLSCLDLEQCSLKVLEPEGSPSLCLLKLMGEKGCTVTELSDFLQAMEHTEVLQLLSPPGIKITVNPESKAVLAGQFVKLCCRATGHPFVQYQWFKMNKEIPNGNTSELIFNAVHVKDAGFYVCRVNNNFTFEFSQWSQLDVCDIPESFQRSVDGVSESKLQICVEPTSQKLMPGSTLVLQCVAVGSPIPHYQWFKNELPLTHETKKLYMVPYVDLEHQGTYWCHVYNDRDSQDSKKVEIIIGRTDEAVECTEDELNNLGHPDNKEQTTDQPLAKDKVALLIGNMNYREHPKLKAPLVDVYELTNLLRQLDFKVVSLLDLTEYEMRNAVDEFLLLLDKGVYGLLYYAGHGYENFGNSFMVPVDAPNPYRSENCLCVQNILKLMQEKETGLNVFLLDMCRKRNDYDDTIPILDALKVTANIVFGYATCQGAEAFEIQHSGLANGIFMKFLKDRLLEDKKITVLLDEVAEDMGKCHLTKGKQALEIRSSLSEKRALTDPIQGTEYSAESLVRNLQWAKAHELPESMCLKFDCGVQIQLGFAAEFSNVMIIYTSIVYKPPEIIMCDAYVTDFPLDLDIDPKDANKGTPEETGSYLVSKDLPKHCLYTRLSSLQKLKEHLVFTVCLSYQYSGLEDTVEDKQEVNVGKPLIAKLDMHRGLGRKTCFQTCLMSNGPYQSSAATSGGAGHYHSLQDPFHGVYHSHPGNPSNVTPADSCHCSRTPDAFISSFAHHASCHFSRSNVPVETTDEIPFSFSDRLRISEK
As to the kind of experiment: Inhibition of MALT1 in human Jurkat cell lysate preincubated for 2 hrs followed by addition of 25 uM Ac-LRSR-AMC substrate for 3 hrs by fluorescence based assay. The class given is cell-free. The gist of the method:
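MALT1 paracaspase activity in Jurkat cell lysate, read as fluorescence from AMC (7-amino-4-methylcoumarin) released when MALT1 cleaves the fluorogenic tetrapeptide Ac-LRSR-AMC. Inhibition is taken against an untreated control. IC50 is the mean of two independent experiments, each run in duplicate.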

Assay [2] is described as follows: Antiproliferative activity against human NK92 cells. The class given is functional, cell-based.
The next assay has as its system A549. As to the kind of experiment: Antiproliferative activity against human A549 cells. The class given is functional, cell-based.
Assay [3] is described as follows: Antiproliferative activity against human SupT1 cells. As to conditions: SUP-T1. The class given is functional, cell-based.
Assay [4] can be described thus: Antiproliferative activity against human MJ cells. The class given is functional, cell-based.
Another assay relates to HuT78. In words: Antiproliferative activity against human HUT78 cells. The class given is functional, cell-based.
A short description of assay [5]: Antiproliferative activity against human OCI-LY3 cells after 48 hrs by MTT assay. The class given is functional, cell-based. The note with it: OCI-Ly3, 48 h. For orientation: Tetrazolium dyes change colour on reduction, which living cells bring about.
In assay [6] the target is T1, Mucosa-associated lymphoid tissue lymphoma translocation protein 1. In words: Inhibition of His-tagged human MALT1 (catalytic domain-339-719 aa) by fluorescence based assay using 25 uM Ac-LRSR-AMC as substrate.
Assay [7] has as its target T2, Mucosa-associated lymphoid tissue lymphoma translocation protein 1 (Homo sapiens) (UniProt Q9UDY8).
T2 sequence (whole entry): T1 sequence (Q9UDY8 whole entry)
In words: Inhibition of MALT1 paracaspase activity in human OCI-LY3 cells assessed as decrease in cleaved CYLD level after 24 hrs by western blot analysis. The class given is cell-based.

Each structure is given as a SMILES string. Some results are limits rather than exact numbers.

For `O=C1C=C(NCCc2ccccc2)c2ccccc2C1=O`, the 50% inhibitory concentration (IC50) – broadly, the concentration at which inhibition is half-maximal – in assay [1] is over 100 µM.
For the molecule `O=C(CNC1=CC(=O)C(=O)c2ccccc21)NCCc1ccccc1`, the IC50 in assay [1] is 3.1 µM.
Same read-out and setting: with `CN(C)CCNC1=CC(=O)C(=O)c2ccccc21` the figure was 1.6 µM.
With `CC1(C)CCC2=C(O1)c1ccc(C#N)cc1C(=O)C2=O`, the half-maximal inhibitory concentration (IC50) in [2] was 17 µM; in the assay on A549, 5.7 µM; in assay [3], 5.6 µM; in [4], 16.7 µM; with HuT78, 12.3 µM; in assay [5], 1.5 µM. In assay [6], this molecule came in with an IC50 of 1.6 µM. For the same molecule, the inhibition result in [7] is “Dose-dependent effect”.
Take `CC1(C)CCC2=C(O1)c1ccc(Br)cc1C(=O)C2=O`: the IC50 in assay [5] stood at 4.1 µM; in [6], 9.2 µM.
In assay [1], `O=C1C=C(NCCCN2CCCC2)c2ccccc2C1=O` displayed a 50% inhibitory concentration (IC50) of 11.9 µM.
Still for that read-out and setting: the result for `CC(C)(C)OC(=O)NCCNC1=CC(=O)C(=O)c2ccccc21` reads 14.9 µM.
In turn, `CC1(C)CCC2=C(O1)c1cc(O)ccc1C(=O)C2=O` had an IC50 in assay [6] of 9.3 µM.
With `O=C1C=C(NCCCN2CCCC2=O)c2ccccc2C1=O`, in [1], the half-maximal inhibitory concentration (IC50) was 14.4 µM. That is a double-digit micromolar value.
Molecule `CC(C)=CCC1=C(O)C(=O)c2cc(F)ccc2C1=O` yielded a half-maximal inhibitory concentration (IC50) in assay [1] of over 10 µM.
In turn, `CC(C)=CCC1=C(O)C(=O)c2cc(Br)ccc2C1=O` had an IC50 in [1] of over 10 µM.
Same read-out and setting: with `O=C1C=C(NC2CCN(Cc3ccccc3)CC2)c2ccccc2C1=O` the figure was 5.4 µM.
Take `COc1ccc2c(c1)C(=O)C(=O)C1=C2OC(C)(C)CC1`: the figures for the IC50 in [5] and in assay [6] were 3.1 µM and 0.6 µM, respectively.
`CC(C)NC1=CC(=O)C(=O)c2ccccc21` yielded an IC50 in assay [1] of 20.4 µM.
For `COc1cc2c(cc1OC)C1=C(CCC(C)(C)O1)C(=O)C2=O`, the half-maximal inhibitory concentration (IC50) in assay [5] came out at 8.5 µM; in assay [6] it was 2.3 µM.
For the molecule `CNC(=O)CNC1=CC(=O)C(=O)c2ccccc21`, the half-inhibitory concentration (IC50) in assay [1] stood at 3 µM; in [5], 9.4 µM.
`CC1(C)CCC2=C(O1)c1ccc(F)cc1C(=O)C2=O`: the IC50 in [5] worked out at 3.3 µM; in assay [6], 1.5 µM. Besides, the inhibition entry in assay [7] is “Dose-dependent effect”.
For the molecule `COCCOc1nc(-c2ccc(Cl)c(Cl)c2)n(-c2ccc(NC(=O)CCl)cc2)n1`, the IC50 was determined as 2.6 µM in assay [5] and 3.3 µM in [6].
With `O=C1C=C(NCCN2CCOCC2)c2ccccc2C1=O`, 21.9 µM corresponded to half-maximal inhibition in assay [1] (IC50).
As to `CC1(C)CCC2=C(O1)c1ccccc1C(=O)C2=O` [LAPACHONE], the IC50 in assay [1] was 1.9 µM; in [5], 4 µM; in [6], 1.2 µM.
With `COCCNC1=CC(=O)C(=O)c2ccccc21`, the half-maximal inhibitory concentration (IC50) in assay [1] was 7.8 µM; in [5], over 10 µM.
In the same order, the values of `CN(C)C1=CC(=O)C(=O)c2ccccc21` are 2.5 µM and over 10 µM.
With `O=C1C=C(NCC(=O)N2CCCC2)c2ccccc2C1=O`, in assay [1], the IC50 is 4.1 µM.
For `CC1(C)CCC2=C(O1)c1ccc([N+](=O)[O-])cc1C(=O)C2=O`, the IC50 in assay [5] was determined as 4.6 µM; in assay [6], 0.4 µM.
In the case of `O=C1C=C(NC2CCN(Cc3ccccc3)C2)c2ccccc2C1=O` (stereo not drawn), the IC50 in assay [1] is 1.5 µM; in assay [5] it was over 10 µM.
Regarding `COc1cc2c(cc1OC)C(=O)C1=C(CCC(C)(C)O1)C2=O`, the concentration for half-maximal inhibition (IC50) in [1] was over 10 µM.
In the case of `COc1ccc2c(c1)C1=C(CCC(C)(C)O1)C(=O)C2=O`, the IC50 is 17 µM in assay [5] and 9.2 µM in assay [6].

For the origin of these results see ChEMBL document CHEMBL3632578, “Identification of β-Lapachone Analogs as Novel MALT1 Inhibitors To Treat an Aggressive Subtype of Diffuse Large B-Cell Lymphoma” (J Med Chem, 2015).
